Reference: ChEMBL document CHEMBL1136016, “Synthesis, biological activity, and molecular modeling investigation of new pyrazolo[4,3-e]-1,2,4-triazolo[1,5-c]pyrimidine derivatives as human A(3) adenosine receptor antagonists” (J Med Chem, 2002)

Experiments:
Adenosine receptor A2b [1] = biological target: T1, Adenosine receptor A2b (Homo sapiens, UniProt P29275); assay: biochemical
T1 sequence (P29275 whole entry): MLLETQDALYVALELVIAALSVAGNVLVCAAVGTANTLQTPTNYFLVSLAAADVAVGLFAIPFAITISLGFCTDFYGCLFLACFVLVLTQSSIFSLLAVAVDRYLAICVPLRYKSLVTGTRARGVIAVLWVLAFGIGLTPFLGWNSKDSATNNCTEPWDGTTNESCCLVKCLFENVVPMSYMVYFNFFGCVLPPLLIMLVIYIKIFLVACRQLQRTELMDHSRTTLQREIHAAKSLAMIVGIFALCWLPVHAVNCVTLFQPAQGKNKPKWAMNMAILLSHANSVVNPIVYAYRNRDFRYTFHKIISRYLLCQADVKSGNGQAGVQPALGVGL

Adenosine receptor A3 [2] = biological target: T2, Adenosine receptor A3 (Homo sapiens, UniProt P0DMS8); assay: Displacement of [3H]MRE3008-F20 from human Adenosine A3 receptor expressed in HEK cells; range 0.13-0.20; format: cell-based, HEK293
T2 sequence (P0DMS8 whole entry): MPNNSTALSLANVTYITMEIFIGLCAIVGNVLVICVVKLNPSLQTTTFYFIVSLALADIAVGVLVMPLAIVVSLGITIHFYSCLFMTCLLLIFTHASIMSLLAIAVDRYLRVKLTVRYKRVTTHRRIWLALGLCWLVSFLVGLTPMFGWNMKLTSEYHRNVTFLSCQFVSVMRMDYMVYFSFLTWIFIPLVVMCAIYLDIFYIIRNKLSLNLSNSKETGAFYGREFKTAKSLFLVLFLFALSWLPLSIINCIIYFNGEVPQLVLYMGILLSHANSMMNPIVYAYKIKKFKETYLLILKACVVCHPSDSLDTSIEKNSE

Adenosine receptor A2a [3] = biological target: T3, Adenosine receptor A2a (Homo sapiens, UniProt P29274); assay: biochemical
Adenosine receptor A3 [4] = biological target: T2, Adenosine receptor A3; assay: Inhibition of IB-MECA agonist-mediated cAMP production in membranes of CHO cells expressing human Adenosine A3 receptor; format: functional, cell-based
Summary of the method: (§1)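 Human A3-CHO membranes (in 50 mM Tris HCl, 10 mM MgCl2, 1 mM EDTA, pH 7.4) were preincubated for 10 min at 37 °C with 5 µM GTP, 0.5 mM Ro 20-1724 and 2.0 IU/mL adenosine deaminase. IB-MECA (100 nM) or antagonist was then added with 1 mM ATP and forskolin for 10 min. The reaction was stopped by 2 min boiling. cAMP was measured by [3H]cAMP competitive protein binding using beef adrenal binding protein, 150 min at 4 °C.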

[5] = biological target: Adenosine receptors; A1 & A3 (Homo sapiens) (UniProt P30542+P0DMS8); assay: Selectivity ratio (hA1/hA3); format: protein assay
[6] = biological target: Adenosine receptors; A2b & A3 (Homo sapiens) (UniProt P29275+P0DMS8); assay: Selectivity ratio (h2B/hA3); format: protein assay
Adenosine receptor A1 [7] = biological target: T4, Adenosine receptor A1 (Homo sapiens, UniProt P30542); assay: biochemical
T4 sequence (P30542 whole entry): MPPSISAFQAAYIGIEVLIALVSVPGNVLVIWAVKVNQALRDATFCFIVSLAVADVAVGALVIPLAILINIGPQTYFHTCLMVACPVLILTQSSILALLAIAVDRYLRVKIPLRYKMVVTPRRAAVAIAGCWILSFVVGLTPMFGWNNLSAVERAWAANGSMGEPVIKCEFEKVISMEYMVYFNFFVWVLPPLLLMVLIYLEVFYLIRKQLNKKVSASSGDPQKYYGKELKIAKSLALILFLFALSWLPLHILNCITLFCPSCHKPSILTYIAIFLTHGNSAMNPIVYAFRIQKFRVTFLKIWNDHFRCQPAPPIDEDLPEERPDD

Adenosine receptor A2b [8] = biological target: T1, Adenosine receptor A2b; assay: Displacement of [3H]-DPCPX from human Adenosine A2B receptor expressed in HEK293 cells; range 118-173; format: cell-based
Summary of the method: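 HEK-293 membranes expressing the human receptor were incubated 60 min at 25 °C. Six to eight test concentrations were used. Nonspecific binding was set with NECA. n = 3-6.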

Adenosine receptor A2a [9] = biological target: T3, Adenosine receptor A2a; assay: Displacement of [3H]SCH-58261 from human Adenosine A2A receptor expressed in HEK293 cells; range 255-366; format: cell-based
Adenosine receptor A3 [10] = biological target: T2, Adenosine receptor A3; assay: Displacement of [3H]MRE3008-F20 from human Adenosine A3 receptor expressed in HEK cells; range 0.65-1.58; format: cell-based, HEK293
Adenosine receptor A2a [11] = biological target: T3, Adenosine receptor A2a; assay: Displacement of [3H]SCH-58261 from human Adenosine A2A receptor expressed in HEK293 cells; range 23-40; format: cell-based
Adenosine receptor A3 [12] = biological target: T2, Adenosine receptor A3; assay: Displacement of [3H]MRE3008-F20 from human Adenosine A3 receptor expressed in HEK cells; range 0.11-0.18; format: cell-based, HEK293
Adenosine receptor A1 [13] = biological target: T4, Adenosine receptor A1; assay: Displacement of [3H]DPCPX from human Adenosine A1 receptor expressed in CHO cells; range 248-276; format: cell-based
Adenosine receptor A2b [14] = biological target: T1, Adenosine receptor A2b; assay: Displacement of [3H]DPCPX from human Adenosine A2B receptor expressed in HEK293 cells; range 118-146; format: cell-based
Summary of the method: (§2)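 Competition binding on membranes of HEK-293 cells carrying recombinant human A2B receptor. Incubation 60 min at 25 °C in 50 mM Tris HCl pH 7.4 with 10 mM MgCl2, 1 mM EDTA, 0.1 mM benzamidine and 2 IU/mL adenosine deaminase. Radioligand 40 nM [3H]DPCPX, at least six to eight test concentrations. NECA defined nonspecific binding. Bound ligand separated on glass-fibre filters and counted; n = 3-6.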

Adenosine receptor A2b [15] = biological target: T1, Adenosine receptor A2b; assay: Displacement of [3H]DPCPX from human Adenosine A2B receptor expressed in HEK293 cells; range 115-143; format: cell-based
Summary of the method: as §2

Adenosine receptor A2a [16] = biological target: T3, Adenosine receptor A2a; assay: Displacement of [3H]SCH-58261 from human Adenosine A2A receptor expressed in HEK293 cells; range 162-200; format: cell-based
Adenosine receptor A1 [17] = biological target: T4, Adenosine receptor A1; assay: Displacement of [3H]DPCPX from human Adenosine A1 receptor expressed in CHO cells; range 351-526; format: cell-based
Summary of the method: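 Competition binding on membranes of CHO cells stably expressing human A1 receptor, resuspended in 50 mM Tris HCl pH 7.4. Incubation 120 min at 25 °C with 1 nM [3H]DPCPX, 50 µg protein per assay and at least six to eight test concentrations. CHA defined nonspecific binding. Bound ligand separated on glass-fibre filters and counted; n = 3-6.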

Adenosine receptor A3 [18] = biological target: T2, Adenosine receptor A3; assay: Displacement of [3H]MRE3008-F20 from human Adenosine A3 receptor expressed in HEK cells; range 0.23-0.36; format: cell-based, HEK293
Adenosine receptor A3 [19] = biological target: T2, Adenosine receptor A3; assay: Inhibition of IB-MECA agonist-mediated cAMP production in membranes of CHO cells expressing human Adenosine A3 receptor; range 1.2-4.9; format: functional, cell-based
Summary of the method: as §1

Adenosine receptor A3 [20] = biological target: T2, Adenosine receptor A3; assay: Displacement of [3H]MRE3008-F20 from human Adenosine A3 receptor expressed in HEK cells; range 31-50; format: cell-based, HEK293
Adenosine receptor A1 [21] = biological target: T4, Adenosine receptor A1; assay: Displacement of [3H]DPCPX from human Adenosine A1 receptor expressed in CHO cells; format: cell-based
Summary of the method: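 Human recombinant A1 receptor in CHO cell membranes, resuspended in 50 mM Tris HCl pH 7.4. Displacement run 120 min at 25 °C with 1 nM [3H]DPCPX, 50 µg protein per assay, and at least six to eight test concentrations. Nonspecific binding defined with CHA. Bound and free separated on glass-fiber filters; filter radioactivity counted. n = 3-6.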

Adenosine receptor A2a [22] = biological target: T3, Adenosine receptor A2a; assay: Displacement of [3H]SCH-58261 from human Adenosine A2A receptor expressed in HEK293 cells; range 199-311; format: cell-based
Adenosine receptor A2b [23] = biological target: T1, Adenosine receptor A2b; assay: Displacement of [3H]DPCPX binding at human Adenosine A2B receptor expressed in HEK293 cells; format: cell-based
Summary of the method: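 Membranes from HEK-293 cells with human recombinant A2B receptor. Incubation 60 min at 25 °C in 50 mM Tris HCl, 10 mM MgCl2, 1 mM EDTA, 0.1 mM benzamidine, pH 7.4, with 2 IU/mL adenosine deaminase and 40 nM [3H]DPCPX. At least six to eight test concentrations. Nonspecific binding defined with NECA. n = 3-6.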

T3 sequence (P29274 whole entry): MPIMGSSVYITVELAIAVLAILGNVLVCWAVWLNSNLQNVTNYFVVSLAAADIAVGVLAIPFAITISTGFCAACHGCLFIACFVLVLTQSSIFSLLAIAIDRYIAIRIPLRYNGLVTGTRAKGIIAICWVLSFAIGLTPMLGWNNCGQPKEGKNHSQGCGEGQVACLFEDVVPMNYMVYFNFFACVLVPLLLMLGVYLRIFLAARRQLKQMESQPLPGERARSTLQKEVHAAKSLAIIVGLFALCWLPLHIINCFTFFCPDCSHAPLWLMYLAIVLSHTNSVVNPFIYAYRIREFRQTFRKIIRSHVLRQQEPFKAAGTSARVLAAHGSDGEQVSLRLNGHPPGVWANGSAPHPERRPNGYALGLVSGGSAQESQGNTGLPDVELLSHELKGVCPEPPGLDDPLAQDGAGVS

Question: Which results are given for `Cn1cc2c(nc(NC(=O)Nc3ccccc3)n3nc(-c4ccco4)nc23)n1`?
Answer: Ki (Adenosine receptor A2b [1]): 222 nM; Ki (Adenosine receptor A3 [2]): 0.16 nM; Ki (Adenosine receptor A2a [3]): 381 nM; IC50 (Adenosine receptor A3 [4]): 2 nM; Ratio [5]: 3710; Ratio [6]: 1390; Ki (Adenosine receptor A1 [7]): 594 nM

Question: `CCCn1cc2c(nc(NC(=O)Cc3ccccc3)n3nc(-c4ccco4)nc23)n1` was tested. Which Ki (Adenosine receptor A2b [8]) did it give?
Answer: Its Ki is 143 nM.

Question: And the Ratio [5]?
Answer: The Ratio was 348.

Question: What about the Ratio [6] of the same compound?
Answer: Its Ratio is 142.

Question: And the Ki (Adenosine receptor A2a [9])?
Answer: Its Ki is 306 nM.

Question: And the Ki (Adenosine receptor A3 [10])?
Answer: Its Ki is 1.01 nM.

Question: Which results are given for `CCn1cc2c(nc(NC(=O)Nc3ccc(C)cc3)n3nc(-c4ccco4)nc23)n1`?
Answer: Ki (Adenosine receptor A2a [11]): 30 nM; Ki (Adenosine receptor A3 [12]): 0.14 nM; Ki (Adenosine receptor A1 [13]): 262 nM; Ratio [5]: 1870; Ki (Adenosine receptor A2b [14]): 132 nM; Ratio [6]: 943

Question: Which Ratio [5] does the source give for `Cn1cc2c(nc(NC(=O)Nc3ccc(Cl)cc3)n3nc(-c4ccco4)nc23)n1` here?
Answer: The Ratio was 1480.

Question: What about the Ki (Adenosine receptor A2b [15]) of the same compound?
Answer: The Ki was 128 nM.

Question: What about the Ki (Adenosine receptor A2a [16]) of the same compound?
Answer: Its Ki is 180 nM.

Question: What about the Ki (Adenosine receptor A1 [17]) of the same compound?
Answer: The Ki was 430 nM.

Question: What about the Ki (Adenosine receptor A3 [18]) of the same compound?
Answer: The Ki was 0.29 nM.

Question: What about the Ratio [6] of the same compound?
Answer: The Ratio was 441.

Question: And the IC50 (Adenosine receptor A3 [19])?
Answer: Its IC50 is 2.4 nM.

Question: What does the source list for `CCn1cc2c(nc(NC(=O)Nc3ccc(S(=O)(=O)O)cc3)n3nc(-c4ccco4)nc23)n1`?
Answer: Ki (Adenosine receptor A3 [20]): 40 nM; Ratio [5]: > 250; Ki (Adenosine receptor A1 [21]): > 10000 nM; Ki (Adenosine receptor A2a [22]): 249 nM; Ratio [6]: > 250; Ki (Adenosine receptor A2b [23]): > 10000 nM
